An excerpt weighted towards active compounds, which were near 5.7% of everything screened.
Calb FLC: C. albicans growth modulation with fluconazole; C. albicans CaCi-2 (fluconazole-resistant clinical isolate) + fluconazole, Alamar Blue growth, 48 h; growth inhibition, % (no concentration beside the values); actives 0.57% (n = 300,000); AID 1979;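 active = growth inhibition above about 58% in most replicates, limit read from the data, passing the limit was not always enough; inconclusive = exactly half the replicates above a set limit; inactive = most replicates below a set limit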;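 note: all wells also contain fluconazole at 8 µg/ml as a sub-toxic cotreatment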
T cruzi repl: T. cruzi replication inhibition; actives 1.4% (n = 300,000); inhibition, % (no concentration beside the values); T. cruzi beta-gal in NIH3T3, luminescence, 90 h; AID 1885;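 active = mean inhibition across valid replicates above about 55%, limit read from the data; inconclusive = mean below that limit but half or more replicates reach it; inactive = mean below it, under half of replicates reach it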;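 note: signal also drops with host cell toxicity which is not excluded here; higher percent means less beta-gal luminescence so fewer parasites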
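Incubation – ≥90 h infection period, 3 h prior cell attachment · System – NIH/3T3 fibroblasts plus reporter T. cruzi · Doses – compound pinned at 50 nL/well, DMSO · Read-out basis – percent inhibition of parasite-derived β-gal signal · Signal – luminescent β-galactosidase signal after 60 min lysis · Also added – 5000 T. cruzi trypomastigotes/well · Medium – Low-serum DMEM with 2% FBS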
SKKanGAS inh: blocks kanamycin growth of S. pyogenes SKKanGAS strain; actives 1.3% (n = 300,000); BacTiter-Glo, 6 h; inhibition, % at 7.5 µM; AID 1662;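 active = mean replicate score, as percent of positive control median, at least 50; inconclusive = mean below 50 but one replicate at or above 50; inactive = mean and every replicate below 50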;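 note: strain carries kanamycin resistance gene driven by streptokinase promoter and grows in 40 µg/ml kanamycin; loss of luminescence reflects streptokinase promoter inhibition or plain growth inhibition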
Beta cell apopt: blocks beta cell apoptosis; protection from apoptosis, % (no concentration beside the values); actives 0.8% (n = 300,000); AID 435005; INS-1E cytokine-induced death, ATP luminescence, 48 h; percent of positive-control rescue, neutral wells zero;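 active = Every replicate reaches about 75%, or at least half do and their mean reaches it too, limit read from the data; inconclusive = At least half of replicates reach the limit but their mean does not; inactive = Under half of replicates reach the limit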;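 note: higher means more ATP so stronger rescue from cytokine killing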
Mdm2-MdmX inh: inhibitors of human Mdm2/MdmX interaction; SaOS-2 split-luciferase Mdm2/MdmX complementation, luminescence; inhibition, % at 8 µM; actives 3% (n = 330,000); AID 485346; O15151+Q00987;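 active = inhibition of at least 50% at 8 µM in the primary screen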
Target sequence (O15151 whole entry, looked up): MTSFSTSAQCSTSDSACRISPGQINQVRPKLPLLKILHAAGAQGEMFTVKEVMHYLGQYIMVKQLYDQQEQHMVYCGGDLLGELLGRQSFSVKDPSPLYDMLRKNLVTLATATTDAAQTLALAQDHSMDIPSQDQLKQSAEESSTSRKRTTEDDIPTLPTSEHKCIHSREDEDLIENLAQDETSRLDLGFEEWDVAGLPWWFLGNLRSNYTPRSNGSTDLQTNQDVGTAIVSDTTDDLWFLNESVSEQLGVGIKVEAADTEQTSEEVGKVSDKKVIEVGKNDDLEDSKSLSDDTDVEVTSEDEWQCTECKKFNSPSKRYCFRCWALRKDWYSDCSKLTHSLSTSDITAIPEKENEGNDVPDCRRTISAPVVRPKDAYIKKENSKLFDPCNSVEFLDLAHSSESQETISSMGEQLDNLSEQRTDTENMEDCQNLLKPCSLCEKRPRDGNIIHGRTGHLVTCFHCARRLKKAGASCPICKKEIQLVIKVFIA
Target sequence (Q00987 whole entry, looked up): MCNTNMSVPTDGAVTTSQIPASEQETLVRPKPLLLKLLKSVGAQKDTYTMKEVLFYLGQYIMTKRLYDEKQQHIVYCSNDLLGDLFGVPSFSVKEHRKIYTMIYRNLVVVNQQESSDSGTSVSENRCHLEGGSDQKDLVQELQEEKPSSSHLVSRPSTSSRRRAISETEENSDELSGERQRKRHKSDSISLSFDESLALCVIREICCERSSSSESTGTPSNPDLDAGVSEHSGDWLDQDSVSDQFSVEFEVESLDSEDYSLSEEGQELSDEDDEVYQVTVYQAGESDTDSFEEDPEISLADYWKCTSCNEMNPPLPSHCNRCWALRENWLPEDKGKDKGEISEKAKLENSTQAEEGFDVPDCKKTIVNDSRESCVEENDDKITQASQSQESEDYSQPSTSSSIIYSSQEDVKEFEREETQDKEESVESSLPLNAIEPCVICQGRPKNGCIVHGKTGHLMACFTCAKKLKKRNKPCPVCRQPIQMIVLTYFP
CSC inhib: blocks cancer stem cells; cancer stem cell-like cells viability, luminescence; inhibition, % at 7.5 µM; actives 1.1% (n = 300,000); AID 2717; in the data active = inhibition above about 75%; inconclusive = no clear call, values can overlap the other calls; tested in HMLE shEcad cells
Each line names hits and unclear results; the compound was inactive in the other large screens.

COc1ccc(C2=Nn3c(nnc3-c3ccccc3C(F)(F)F)SC2)cc1OC1CCOC1 (stereo unspecified)	none (no result: Calb FLC, T cruzi repl, SKKanGAS inh)
COc1ccc(-c2cc(C(F)F)n3ncc(C(=O)N4CCCCC4)c3n2)cc1	T cruzi repl 89
N#Cc1c(NC(=S)NC(=O)Cc2cccs2)sc2c1CCCCC2	SKKanGAS inh 59.3
COc1cc(CNCc2c[nH]c3ccccc23)cc(OC)c1	T cruzi repl 78 (no result: CSC inhib)
COc1ccc(S(=O)(=O)NCC2CCCN(Cc3ccc(OC)cc3F)C2)cc1 (stereo unspecified)	SKKanGAS inh 81.7
CCc1ccc(C(=O)CSC2=C(C#N)C(c3ccco3)C(C(C)=O)=C(C)N2)cc1 (stereo unspecified)	Beta cell apopt 110, CSC inhib 80
O=C(N/N=C/c1ccc([N+](=O)[O-])cc1)c1cc(-c2ccc3c(c2)OCO3)n[nH]1	none
C=CCn1cc(CN2CCC(C(=O)Nc3ccc(Oc4cccnc4)cc3)CC2)c(C)n1	none
CCOC(=O)c1c(NC(=O)CN2C(=O)NC3(CCCCC3C)C2=O)sc(C)c1CC (stereo unspecified)	T cruzi repl 66 (no result: Calb FLC)
Cc1c(OCC(=O)NCC(O)c2ccccc2)ccc2c(-c3ccccc3)cc(=O)oc12 (stereo unspecified)	Calb FLC 81
N#Cc1ccc(C(=O)Nc2cccc3ncccc23)c(F)c1	none
O=C(NCC(c1ccco1)N1CCc2ccccc2C1)C(=O)Nc1ccccc1 (stereo unspecified)	none
CCOC(=O)c1sc(NC(=O)CNCc2ccccn2)c(C(=O)OCC)c1C	SKKanGAS inh 88
C=C(C)COc1ccc(-c2ncncc2-c2ccccc2OC)c(O)c1	T cruzi repl 66.0
CCOC(=O)CNC(=O)COc1coc(CN2CCN(c3ccccc3F)CC2)cc1=O	none (no result: Beta cell apopt)
COc1ccc(NC(=O)c2cc(-c3cc(C)c(C)cc3O)n[nH]2)c(OC)c1	none (no result: Beta cell apopt, CSC inhib)
O=C(NC(=S)Nc1ccc(CN2CCCCC2)cc1)c1cccc(OCc2ccccc2)c1	T cruzi repl 73 (no result: Beta cell apopt, CSC inhib)
CCn1c(O)c(N=NC(=O)CNc2cccc(C)c2)c2ccccc21	Calb FLC inconclusive
COc1cccc(C=O)c1OC(=O)N1CCOCC1	none (no result: Beta cell apopt, CSC inhib)
CCCc1cc(C(=O)Nc2sc3c(c2C#N)CCC3)no1	Calb FLC 84
CCCC(C(=O)Nc1ccc(S(=O)(=O)N2CCCC2)cc1)c1ccccc1 (stereo unspecified)	none (no result: Beta cell apopt)
COC(=O)Cn1nc(-c2ccccc2)c2ccccc21	Calb FLC 86
O=C(COc1ccc(Cl)cc1)Nc1ccc(C(=O)NCc2cccnc2)cc1	Beta cell apopt 100.6
Cc1ccc(NC2CCCN(C(=O)c3cn(C)c4ccccc34)C2)cc1C (stereo unspecified)	none
OC(COc1ccccc1F)CN1CCC(Cc2ccccc2)CC1 (stereo unspecified)	none (no result: Beta cell apopt)
COc1ccc(NC(C)=O)cc1S(=O)(=O)N(C)Cc1c(C)nn(-c2ccccc2)c1C	none (no result: Calb FLC, T cruzi repl, SKKanGAS inh, CSC inhib)
COC(=O)C[C@H]1c2cc(F)ccc2S(=O)(=O)N1c1ccc(N(C)C)cc1	none
C/C(=N\Nc1nc(N2CCCCC2)nc(N2CCOCC2)n1)c1ccccc1O	T cruzi repl 55.1 (no result: Beta cell apopt)
O=[N+]([O-])c1ccc(O)c(CSc2nnnn2-c2ccccc2)c1	none
COc1ccccc1C(=O)NCCC(=O)N1CCN(c2cccc(C(F)(F)F)c2)CC1	none
CCn1c(=O)c2cc(C(=O)N(C)c3ccc(OC)cc3OC)sc2c2ccccc21	none
Cc1noc(C)c1S(=O)(=O)N(C)C[C@H]1Oc2ccc(NC(=O)Cc3ccccc3)cc2C(=O)N([C@H](C)CO)C[C@@H]1C	none (no result: Calb FLC, T cruzi repl, SKKanGAS inh, CSC inhib)
Cc1ccc(CCN=c2c([N+](=O)[O-])nn(-c3ccccc3)n2O)cc1	T cruzi repl 69.7
Cc1ccc(-c2cc(C(F)F)n3ncc(C(=O)N4CCN(c5ccccn5)CC4)c3n2)cc1	T cruzi repl 60
CCCCN(C)CCNC(=O)c1ccc(Cn2c(=S)[nH]c3ccc(Br)cc3c2=O)cc1	T cruzi repl 77.4
COc1cc(/C=C/C(=O)OCC(=O)NCc2ccc(F)cc2)ccc1O	none (no result: Calb FLC, T cruzi repl, SKKanGAS inh)
COc1ccc(Br)cc1/C=N/NC(=O)c1cc(OC)c(OC)c(OC)c1	none
Cc1cc(C)c(NC(=O)C2CCCO2)c(C)c1 (stereo unspecified)	none (no result: Beta cell apopt)
O=C(CCCn1cnc([N+](=O)[O-])n1)Nc1ccc(F)c(Cl)c1	T cruzi repl 60
O=C(NNC(=O)c1cc(Br)c(Br)s1)c1ccncc1	none (no result: Calb FLC, T cruzi repl, SKKanGAS inh, CSC inhib)
O=C(c1ccc2c(c1)OCO2)N1CCC2(CC1)Oc1ccc(Cl)cc1C(=O)C21CC(c2cccnc2)=NO1 (stereo unspecified)	Calb FLC 84
COc1ccc(-c2oc3c4c(cc(OC)c3c(=O)c2CC=C(C)C)OC(C)(C)C=C4)c(OC)c1	T cruzi repl 65, CSC inhib 101
CCN(CC)C(=O)[C@H]1C[C@H](CC(=O)NCCCOC)C(=O)N2CCc3c([nH]c4cc(-c5ccco5)ccc34)[C@]12C	none (no result: Calb FLC, T cruzi repl, SKKanGAS inh, Beta cell apopt, CSC inhib)
O=C(NC1CCCCC1)C(c1ccc2ncccc2c1)N(Cc1ccc(F)cc1)C(=O)c1ccc2c(c1)OCCO2 (stereo unspecified)	Calb FLC 87
O=[N+]([O-])c1cc([N+](=O)[O-])c2c(=Nc3ccccc3)n(-c3ccccc3)n(O)c2c1	T cruzi repl 58
Cc1ccc(S(=O)(=O)N2CCCC2)s1	none
Fc1ccc(NC(=S)Nc2cccc3cnccc23)cc1	none
Brc1ccc(-c2c[n+]3c(n2-c2ccccc2)SCC3)cc1	none
Cc1ccc(S(=O)(=O)N2CCC(C(=O)Nc3ccc(S(=O)(=O)N4CCCC4)cc3)CC2)cc1C	T cruzi repl 74.4
O=S(=O)(N1CCCCC1)N1CCN(CC(O)COc2ccc3cc(Br)ccc3c2)CC1 (stereo unspecified)	T cruzi repl 55
COCCN(C(=O)CSc1nnc(-c2cccc(C)c2)n1C)c1c(N)n(Cc2ccccc2)c(=O)[nH]c1=O	Calb FLC 113 (no result: T cruzi repl, SKKanGAS inh)
O=[N+]([O-])c1cc(-c2nc3nc4ccccc4nc3n2CCc2ccccc2)cc([N+](=O)[O-])c1	T cruzi repl 56
O=c1c2ccccc2nc(COc2ccccc2)n1/N=C/c1c[nH]c2ccccc12	none
CCOc1ccc(NS(=O)(=O)c2ccc3c(c2)N(C(C)=O)CCS3)cc1	none
O=C(Nc1ccc(C(=O)NCc2ccc(F)cc2)cc1)C1=CSCCO1	SKKanGAS inh 51 (no result: Beta cell apopt)
O=C(NCCCN1CCCC1=O)c1ccccc1OCc1ccc(Cl)cc1Cl	none (no result: Calb FLC, T cruzi repl, SKKanGAS inh)
CCc1ccccc1NC(=O)c1ccc([N+](=O)[O-])s1	T cruzi repl 60
CN1CCN(C(CNC(=O)C(=O)NC2CCCC2)c2ccc(F)cc2)CC1 (stereo unspecified)	none (no result: CSC inhib)
c1ccc(COc2ccc(OCCN3CCCC3)cc2)cc1	T cruzi repl 55
CCN(CC)C(=O)[C@H]1C[C@H](CC(=O)NC/C=C(\C)CCC=C(C)C)C(=O)N2CCc3c([nH]c4ccc(Cl)cc34)[C@]12C	none (no result: Calb FLC, T cruzi repl, SKKanGAS inh, Beta cell apopt, CSC inhib)
N#C/C(=C/C=C/c1ccccc1)C(=O)Nc1ccccc1	T cruzi repl 69
O=[N+]([O-])c1cccc(-c2ccc(/C=N/NC(=S)Nc3ccccc3)o2)c1	T cruzi repl 56
CCOC(=O)c1c(C)[nH]c(C)c1C(=O)CSc1nc2ccccc2n1CC	none
O=C(Nc1cccc(Cl)c1)c1nc[nH]c1C(=O)N1CCN(c2ccccc2)CC1	none (no result: Calb FLC, T cruzi repl, SKKanGAS inh)
COc1cccc(C2C(C(=O)OC(C)C)=C(C)N=c3s/c(=C\c4ccc(C(=O)O)cc4)c(=O)n32)c1 (stereo unspecified)	none
Cc1snc(S(=O)(=O)/C(C#N)=N/Nc2ccc(C(F)(F)F)cc2)c1C#N	CSC inhib 89
COc1cc(OC)c(OC)cc1/C=N/n1c(-c2n[nH]c3c2CCC3)n[nH]c1=S	none
CSc1cccc(CN2CCCC(CNC(=O)c3ccc(F)cc3)C2)c1 (stereo unspecified)	none
